Results published in ChEMBL document CHEMBL1154863 (J Nat Prod, 2010).
Calls of active or inactive are those of the source.

Key:
[1] = molecular target: Neuronal acetylcholine receptor subunit alpha-7 (Rattus norvegicus, UniProt Q05941); assay: Displacement of [3H]iodo-MLA from alpha7 nAChR in rat cerebral cortex after 2 hrs by scintillation counting; format: tissue-based
In short: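 Washed rat cerebral cortex homogenate (3 mg wet weight) in Tris pH 7.4 buffer with salts. 2 h on ice. Nonspecific binding defined with 300 µM (−)-nicotine. Filtered onto BSA-soaked GF/B, then microplate scintillation counting.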

[2] = test system: Mus musculus; assay: Antinociceptive activity in sc dosed mouse assessed as reaction time taken to jump or lick paw after 5 mins by hot plate test; format: functional
In short: (§1)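 Mice placed in a glass cylinder on a 55.0 °C hot plate. Two control latencies taken at least 10 min apart; normal latency 8–12 s. Jump or paw lick scored. Tested 5 min after s.c. injection, eight mice per dose. %MPE calculated against a 40 s maximum.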

[3] = test system: Mus musculus; assay: Effect on rectal body temperature in sc dosed mouse assessed as change in temperature after 30 mins by inducible hypothermia test; format: functional; details: 0.5 h
In short: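 Rectal temperature measured in mice with a thermistor probe inserted 24 mm, read before and 30 min after s.c. saline or analogue. Change from pre-treatment value calculated for each mouse.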

[4] = test system: Mus musculus; assay: Effect on locomotory activity in sc dosed mouse assessed as change in spontaneous activity after 5 mins by photocell interruption readings; format: functional
In short: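 Mice placed in photocell activity cages 5 min after s.c. saline or analogue. Beam interruptions recorded over the next 10 min and expressed as photocell interruption counts.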

[5] = molecular target: Neuronal acetylcholine receptor; alpha4/beta2 (Rattus norvegicus, UniProt P09483+P12390); assay: Displacement of [3H]epibatidine from alpha4beta2 nAChR in rat cerebral cortex after 4 hrs by scintillation counting; format: tissue-based
Neuronal acetylcholine receptor; alpha4/beta2, sequence (P09483 whole entry): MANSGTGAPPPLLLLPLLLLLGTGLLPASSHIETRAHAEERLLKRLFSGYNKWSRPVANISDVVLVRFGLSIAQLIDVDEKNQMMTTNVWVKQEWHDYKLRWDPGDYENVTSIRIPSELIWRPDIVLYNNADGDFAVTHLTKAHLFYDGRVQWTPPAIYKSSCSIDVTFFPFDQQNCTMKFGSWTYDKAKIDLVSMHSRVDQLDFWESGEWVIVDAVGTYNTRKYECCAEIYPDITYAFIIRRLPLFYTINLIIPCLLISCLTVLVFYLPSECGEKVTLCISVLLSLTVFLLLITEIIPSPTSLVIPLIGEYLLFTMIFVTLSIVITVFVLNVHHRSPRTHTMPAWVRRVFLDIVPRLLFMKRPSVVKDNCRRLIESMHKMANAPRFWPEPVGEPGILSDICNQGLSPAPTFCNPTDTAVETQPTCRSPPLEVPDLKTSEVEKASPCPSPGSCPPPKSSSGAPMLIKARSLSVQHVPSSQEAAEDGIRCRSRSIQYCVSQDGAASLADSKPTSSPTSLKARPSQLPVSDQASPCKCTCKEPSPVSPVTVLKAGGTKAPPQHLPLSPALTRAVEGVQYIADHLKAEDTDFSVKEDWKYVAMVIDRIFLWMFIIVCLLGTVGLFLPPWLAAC
Neuronal acetylcholine receptor; alpha4/beta2, sequence (P12390 whole entry): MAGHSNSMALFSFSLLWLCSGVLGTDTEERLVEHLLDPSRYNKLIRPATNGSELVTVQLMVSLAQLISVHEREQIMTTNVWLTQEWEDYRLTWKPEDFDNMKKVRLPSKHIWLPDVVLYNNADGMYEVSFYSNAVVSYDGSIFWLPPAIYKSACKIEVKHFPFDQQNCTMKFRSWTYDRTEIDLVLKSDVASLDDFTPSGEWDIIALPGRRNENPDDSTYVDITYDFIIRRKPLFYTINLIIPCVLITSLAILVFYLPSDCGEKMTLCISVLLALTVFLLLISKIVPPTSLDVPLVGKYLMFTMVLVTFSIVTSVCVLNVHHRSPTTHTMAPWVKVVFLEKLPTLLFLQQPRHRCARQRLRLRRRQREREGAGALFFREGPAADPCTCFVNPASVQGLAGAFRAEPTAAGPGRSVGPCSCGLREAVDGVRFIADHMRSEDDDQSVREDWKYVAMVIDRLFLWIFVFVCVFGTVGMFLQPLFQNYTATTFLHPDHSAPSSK
In short: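 Rat cerebral cortex homogenate (3 mg wet weight, washed three times) in 50 mM Tris pH 7.4 with NaCl, KCl, CaCl2, MgCl2. 4 h at room temperature. Filtration onto polyethylenimine-soaked GF/B, scintillation counting. Ki from IC50 by Cheng-Prusoff.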

[6] = test system: Mus musculus; assay: Inhibition of nicotine-induced antinociception in sc dosed mouse assessed as tail withdrawal latency after 5 mins by tail flick test; format: functional
[7] = test system: Mus musculus; assay: Inhibition of nicotine-induced antinociception in mouse assessed as reaction time taken to jump or lick paw at 10000 ug/kg after 5 mins by hot plate test; format: functional
[8] = test system: Mus musculus; assay: Antinociceptive activity in sc dosed mouse after 5 mins by tail flick test; format: functional
In short: (§2)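 Mice, tail-flick by the D'Amour–Smith method. Baseline latency 2–4 s, 10 s cutoff. Tested 5 min after s.c. injection. Response expressed as %MPE = (test−control)/(10−control)×100. 8–12 mice per dose, at least four doses per dose-response curve.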

[9] = test system: Mus musculus; assay: Inhibition of nicotine-induced antinociception in sc dosed mouse assessed as reaction time taken to jump or lick paw after 5 mins by hot plate test; format: functional
[10] = test system: Mus musculus; assay: Inhibition of nicotine-induced antinociception in mouse assessed as reaction time taken to jump or lick paw at 50 ug/kg after 5 mins by hot plate test; format: functional
[11] = test system: Mus musculus; assay: Inhibition of nicotine-induced antinociception in mouse assessed as reaction time taken to jump or lick paw at 100 ug/kg after 5 mins by hot plate test; format: functional
[12] = species: Rattus norvegicus; assay: Selectivity ratio of Ki for rat alpha7 nAChR to Ki for rat alpha4beta2 nAChR
[13] = test system: Mus musculus; assay: Antinociceptive activity in mouse at 2 mg/kg, sc after 5 mins by tail flick test; format: functional; details: route subcutaneous; in short: as §2
[14] = test system: Mus musculus; assay: Antinociceptive activity in mouse assessed as reaction time taken to jump or lick paw at 2 mg/kg, sc after 5 mins by hot plate test; format: functional; details: route subcutaneous; in short: as §1
[15] = test system: Mus musculus; assay: Inhibition of nicotine-induced antinociception in mouse assessed as reaction time taken to jump or lick paw at 200 ug/kg after 5 mins by hot plate test; format: functional
[16] = Mus musculus, Tail, sc, 5 min, read-out: ED50

Neuronal acetylcholine receptor subunit alpha-7, sequence (Q05941 whole entry): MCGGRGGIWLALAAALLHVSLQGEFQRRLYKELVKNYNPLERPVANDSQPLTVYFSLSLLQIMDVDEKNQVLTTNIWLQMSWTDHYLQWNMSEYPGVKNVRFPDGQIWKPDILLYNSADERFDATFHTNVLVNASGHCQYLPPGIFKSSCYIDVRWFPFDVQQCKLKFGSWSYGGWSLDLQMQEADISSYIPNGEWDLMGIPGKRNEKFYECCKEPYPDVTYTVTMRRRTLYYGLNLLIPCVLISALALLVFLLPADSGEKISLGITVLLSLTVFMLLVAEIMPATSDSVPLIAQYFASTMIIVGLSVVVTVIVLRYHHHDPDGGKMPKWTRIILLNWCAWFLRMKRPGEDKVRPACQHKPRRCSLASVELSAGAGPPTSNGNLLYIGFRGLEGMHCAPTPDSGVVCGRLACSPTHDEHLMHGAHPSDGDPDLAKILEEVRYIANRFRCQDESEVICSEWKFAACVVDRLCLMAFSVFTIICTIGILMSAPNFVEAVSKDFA

Structure (SMILES) | Ki [1] [nM] | ED50 [2] [mg/kg] | ED50 [3] [mg/kg] | ED50 [4] [mg/kg] | Ki [5] [nM] | AD50 [6] [mg/kg] | inhibition in vivo at 10 mg/kg [7] [%] | ED50 [8, 16] [mg/kg] | AD50 [9] [mg/kg] | ED50 [8] [mg/kg] | inhibition in vivo at 0.05 mg/kg [10] [%] | inhibition in vivo at 0.1 mg/kg [11] [%] | Ratio Ki [12] | Activity [13] [%] | Activity [14] [%] | Activity [2] | Activity [8] | inhibition in vivo at 0.2 mg/kg [15] [%]
Clc1ncc([C@H]2C[C@@H]3CC[C@H]2N3)cc1-c1ccccc1 | 260 | 1 | 0.4 | 0.35 | 0.021 | 0.28 | 30 | 0.7 |  |  |  |  |  |  |  |  |  | 
Clc1ncc([C@H]2C[C@@H]3CC[C@H]2N3)cc1-c1cccc(Br)c1 | 85 | 2.2 | 0.67 | 0.11 | 0.016 | 0.01 |  | 0.54 | 0.22 |  |  |  |  |  |  |  |  | 
O=[N+]([O-])c1cccc(-c2cc([C@H]3C[C@@H]4CC[C@H]3N4)cnc2Cl)c1 | 229 | 3.2 | 1.4 | 0.9 | 0.008 | 0.00025 |  | 4.6 | 0.18 |  |  |  |  |  |  |  |  | 
Clc1ccc([C@@H]2C[C@H]3CC[C@@H]2N3)cn1 (stereo in doubt; (-)-1) [(+)-EPIBATIDINE] |  |  |  |  |  |  |  |  |  | 0.0066 |  |  |  |  |  |  |  | 
Nc1cccc(-c2cc([C@H]3C[C@@H]4CC[C@H]3N4)cnc2Cl)c1 | 256 | 0.3 | 0.31 | 0.03 | 0.017 | 0.00014 |  | 0.34 | 0.026 |  |  |  |  |  |  |  |  | 
O=[N+]([O-])c1ccc(-c2cc([C@H]3C[C@@H]4CC[C@H]3N4)cnc2Cl)cc1 | 250 | 0.38 | 0.23 | 0.24 | 0.015 | 0.007 |  | 0.46 |  |  | 17 |  |  |  |  |  |  | 
Clc1ccc([C@@H]2C[C@H]3CC[C@@H]2N3)cn1 (stereo in doubt; (+)-1) [(+)-EPIBATIDINE] |  | 0.004 | 0.004 | 0.001 |  |  |  | 0.0061 |  |  |  |  |  |  |  |  |  | 
Clc1ccc(-c2cc([C@H]3C[C@@H]4CC[C@H]3N4)cnc2Cl)cc1 | 209 | 2 | 0.89 | 0.53 | 0.039 | 0.001 |  | 2.6 |  |  |  | 10 |  |  |  |  |  | 
Fc1ccc(-c2cc([C@H]3C[C@@H]4CC[C@H]3N4)cnc2Cl)cc1 | 309 | 1.27 | 0.33 | 0.33 | 0.017 | 0.0005 |  | 2.48 |  |  |  | 30 |  |  |  |  |  | 
Clc1cccc(-c2cc([C@H]3C[C@@H]4CC[C@H]3N4)cnc2Cl)c1 | 30.5 | 4.2 | 0.38 | 0.06 | 0.013 | 0.0022 |  | 3.4 | 0.08 |  |  |  | 2000 |  |  |  |  | 
COc1cccc(-c2cc([C@H]3C[C@@H]4CC[C@H]3N4)cnc2Cl)c1 | 558 | 0.8 | 0.7 | 0.2 | 0.019 | 0.029 |  | 0.7 |  |  |  | 0 |  |  |  |  |  | 
CN1CCC[C@H]1c1cccnc1 [NICOTINE] |  | 0.65 | 1 | 0.5 |  |  |  | 1.3 |  |  |  |  |  |  |  |  |  | 
Fc1cccc(-c2cc([C@H]3C[C@@H]4CC[C@H]3N4)cnc2Cl)c1 | 250 | 0.43 | 0.19 | 0.07 | 0.012 | 0.0039 |  | 1 | 0.086 |  |  |  |  |  |  |  |  | 
Nc1ccc(-c2cc([C@H]3C[C@@H]4CC[C@H]3N4)cnc2Cl)cc1 | 234 | 4.5 | 1.1 | 0.52 | 0.034 | 0.006 |  | 5 |  |  |  | 0 |  |  |  |  |  | 
CN(C)c1cccc(-c2cc([C@H]3C[C@@H]4CC[C@H]3N4)cnc2Cl)c1 | 1100 |  | 3.3 |  | 0.009 | 0.02 |  |  | 0.56 |  |  |  |  | 0 | 0 |  |  | 
c1cnc2cc3c(cc2n1)[C@@H]1CNC[C@H]3C1 |  |  |  |  |  |  |  |  |  |  |  |  |  |  |  | inactive | inactive | 
COc1ccc(-c2cc([C@H]3C[C@@H]4CC[C@H]3N4)cnc2Cl)cc1 | 175 | 1.1 | 0.79 | 0.43 | 0.022 | 0.01 |  | 2.36 |  |  |  |  |  |  |  |  |  | 10
